Data on two compounds can be found in ChEMBL document CHEMBL4196009, “Novel vitexin-inspired scaffold against leukemia” (Eur J Med Chem, 2018).

In data set [1] the test system is KOPN-8. The experiment in a line: Induction of apoptosis in human KOPN8 cells assessed as necrotic cells at 10 uM after 24 hrs by Annexin V-FITC/propidium iodide staining-based flow cytometry (reference value: 0.2%). Type of data set: functional. Put shortly: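 KOPN-8 cells were treated for 24 h, with a DMSO vehicle control and a staurosporine positive control. Cells were stained with FITC-Annexin V and propidium iodide and analysed by flow cytometry. Quadrant gating separated viable, early apoptotic, late apoptotic (Q2) and necrotic populations.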

The test system of data set [2] is MDA-MB-231. The experiment in a line: Cell cycle arrest in human MDA-MB-231 cells assessed as accumulation at G2/M phase at 20 uM after 24 hrs by propidium iodide staining-based flow cytometry (reference value: 9.38%). Type of data set: functional.
The subject of data set [3] is MDA-MB-231. The experiment in a line: Cell cycle arrest in human MDA-MB-231 cells assessed as accumulation at S phase at 20 uM after 24 hrs by propidium iodide staining-based flow cytometry (reference value: 20.15%). Type of data set: functional.
In data set [4] the test system is KOPN-8. The experiment in a line: Induction of apoptosis in human KOPN8 cells assessed as upregulation of cleaved PARP level at 100 uM pre-treated with NAC for 1 hr and measured after 3 hrs by Western blot analysis. Type of data set: functional, cell-based. Put shortly: (§1)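 KOPN-8 cells were exposed to compound for 3 h and 24 h, with or without N-acetylcysteine added to a parallel set as antioxidant. Lysates were analysed by Western blot for cleaved PARP, Mcl-1, Ser-2-phosphorylated RNAPII CTD, cMyc, total Rb and pRb. Signals were compared against controls for dose-dependent change.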

Data set [5] has as its system KOPN-8. The experiment in a line: Induction of apoptosis in human KOPN8 cells assessed as downregulation of Mcl-1 level after 3 to 24 hrs by Western blot analysis. Type of data set: functional, cell-based. Summed up:
(§2)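 KOPN-8 cells were treated at 10–100 µM final, with or without N-acetylcysteine co-addition, for 3 h and 24 h. Lysates were analysed by Western blot for PARP cleavage, Mcl-1, phospho-Ser2 RNAPII CTD, c-Myc, total Rb and pRb. Levels are relative to the vehicle control.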
(Immunoblotting shows a protein as a band on a membrane.)

Data set [6] deals with KOPN-8. The experiment in a line: Downregulation of total Rb expression in human KOPN8 cells after 24 hrs by Western blot analysis. The following applies: kopn-8, 24 h. In kind it is cell-based. Summed up: as §2
For data set [7], the system named is KOPN-8. The experiment in a line: Induction of apoptosis in human KOPN8 cells assessed as effect on Mcl-1 level at 10 uM after 24 hrs by Western blot analysis relative to control. In kind it is functional. Summed up: as §2
For data set [8], the species on record is Homo sapiens. The experiment in a line: Inhibition of RNA polymerase 2 C-terminal domain phosphorylation at Ser2 residue in human KOPN8 cells at 10 uM pre-treated with NAC for 1 hr and measured after 24 hrs by Western blot analysis relative to control. In kind it is cell-based. Summed up: as §1
The species named for data set [9] is Homo sapiens. The experiment in a line: Inhibition of RNA polymerase 2 C-terminal domain phosphorylation at Ser2 residue in human KOPN8 cells at 30 uM after 24 hrs by Western blot analysis relative to control. In kind it is cell-based. Summed up: as §1
The target in data set [10] is T1, Retinoblastoma-associated protein (Homo sapiens) (UniProt P06400).
T1 sequence (whole entry): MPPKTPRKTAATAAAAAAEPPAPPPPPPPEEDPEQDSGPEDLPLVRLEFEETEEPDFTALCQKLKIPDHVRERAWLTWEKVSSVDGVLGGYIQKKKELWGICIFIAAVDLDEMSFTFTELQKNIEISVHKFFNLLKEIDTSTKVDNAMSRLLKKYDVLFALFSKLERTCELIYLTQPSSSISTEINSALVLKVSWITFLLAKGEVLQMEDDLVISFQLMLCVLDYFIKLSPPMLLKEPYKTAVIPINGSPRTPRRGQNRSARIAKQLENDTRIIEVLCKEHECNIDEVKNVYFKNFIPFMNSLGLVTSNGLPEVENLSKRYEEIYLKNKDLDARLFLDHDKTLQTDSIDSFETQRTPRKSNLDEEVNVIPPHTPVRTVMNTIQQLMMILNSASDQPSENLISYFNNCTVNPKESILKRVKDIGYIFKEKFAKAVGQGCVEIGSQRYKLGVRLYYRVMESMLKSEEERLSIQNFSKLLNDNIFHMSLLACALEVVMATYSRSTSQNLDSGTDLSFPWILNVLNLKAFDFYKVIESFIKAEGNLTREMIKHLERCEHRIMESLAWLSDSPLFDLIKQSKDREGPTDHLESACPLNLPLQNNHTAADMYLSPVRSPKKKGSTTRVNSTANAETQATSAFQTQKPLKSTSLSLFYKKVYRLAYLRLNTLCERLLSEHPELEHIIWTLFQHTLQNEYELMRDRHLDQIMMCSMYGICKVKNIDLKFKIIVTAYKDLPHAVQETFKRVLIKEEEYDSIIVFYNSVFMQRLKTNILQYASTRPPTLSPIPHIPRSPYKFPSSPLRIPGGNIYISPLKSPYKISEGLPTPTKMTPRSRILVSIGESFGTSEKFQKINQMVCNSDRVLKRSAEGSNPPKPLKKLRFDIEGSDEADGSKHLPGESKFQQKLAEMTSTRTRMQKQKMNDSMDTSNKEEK
The experiment in a line: Inhibition of Rb phosphorylation in human KOPN8 cells assessed as ratio of phosphorylated Rb to total Rb levels at 10 uM pre-treated with NAC for 1 hr and measured after 24 hrs by Western blot analysis relative to control. Type of data set: cell-based. Put shortly:
(§3)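 KOPN-8 pre-B ALL cells were treated for 3 h and 24 h, with or without N-acetyl cysteine added to a parallel set of cells as an antioxidant/ROS quencher. Lysates were analysed by Western blot for phosphorylated Rb and total Rb. The same blots also probed PARP cleavage, Mcl-1, Ser-2-phosphorylated RNAPII CTD and cMyc.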

Data set [11] has as its target T1, Retinoblastoma-associated protein (Homo sapiens). The experiment in a line: Inhibition of Rb phosphorylation in human KOPN8 cells assessed as ratio of phosphorylated Rb to total Rb levels at 30 uM pre-treated with NAC for 1 hr and measured after 24 hrs by Western blot analysis relative to control. Type of data set: cell-based. Put shortly: as §3
Data set [12] has the same target. The experiment in a line: Inhibition of Rb phosphorylation in human KOPN8 cells assessed as ratio of phosphorylated Rb to total Rb levels at 100 uM pre-treated with NAC for 1 hr and measured after 24 hrs by Western blot analysis relative to control. In kind it is cell-based. Summed up: as §3
Data set [13] relates to SUP-B15. The experiment in a line: Induction of apoptosis in human SUP-B15 cells assessed as necrotic cells at 5 uM after 24 hrs by Annexin V-FITC/propidium iodide staining-based flow cytometry (reference value: 9.2%). Type of data set: functional. (In flow cytometry, cells or beads pass a laser one at a time.)

The source made the active and inactive calls. The calls are words filed in the database; no cut-off is given here.

Regarding `COc1ccc(-c2c(I)c(=O)c3c(OC)cc(OC)cc3n2S(=O)(=O)c2ccc(OC)cc2)cc1`, the Activity in data set [1] was 0.3%; in data set [2] it was 15.97%; in data set [3] it was 17.81%; in [5], “Dose-dependent effect”; in [6], “Dose-dependent effect”. Further, in data set [4], the result was inactive. Further, the “fold change (FC)” value in data set [7] turned out to be 1.1; in data set [8], 1.5; in data set [9], 1.6; in data set [10] it was 1; in data set [11], 1; in data set [12], 1.2.
Turning to `CN(C)C(=O)c1cc2cnc(Nc3ccc(N4CCNCC4)cn3)nc2n1C1CCCC1` [RIBOCICLIB], the Activity in data set [13] is 25.7%.
